An excerpt weighted towards active compounds, which were near 3.2% of everything screened.
DAX1 inh-1 = DAX1 (NR0B1) inhibitors, primary screen, cell-based, HEK293, Gal4-DAX1, luciferase luminescence; Nuclear receptor subfamily 0 group B member 1 (Homo sapiens), P51843; HEK293 Gal4-DAX1 luciferase reporter; inhibition, % at 6.75 µM; 340,000 compounds, 0.99% hits; AID 504766, 2011;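 active = inhibition above the mean over all tested compounds plus 3 SD, cut at about 4.2% in these data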;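 also: inhibition shows as a rise in luminescence from relieved DAX1 repression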
Target sequence (P51843 207-470 limits assumed): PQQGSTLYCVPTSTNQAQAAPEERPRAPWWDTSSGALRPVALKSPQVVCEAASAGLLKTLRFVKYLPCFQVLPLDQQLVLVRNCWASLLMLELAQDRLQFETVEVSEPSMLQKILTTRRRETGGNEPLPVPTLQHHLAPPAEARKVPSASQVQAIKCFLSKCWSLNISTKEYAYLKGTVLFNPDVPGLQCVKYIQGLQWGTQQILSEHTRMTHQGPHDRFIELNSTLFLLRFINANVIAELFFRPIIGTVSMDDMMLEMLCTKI
DAX1 inh-2 = DAX1 (NR0B1) inhibitors on StAR promoter, primary screen, cell-based, luminescence, SF-1 (NR5A1), full-length DAX-1; HEK293T StAR-luciferase reporter, SF-1/DAX-1 repression relief; inhibition, % at 6.8 µM; 370,000 compounds, 1.1% hits; AID 652010, 2013;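 active = inhibition above the mean over all tested compounds plus 3 SD, cut at about 3.6% in these data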;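 also: higher inhibition means more luminescence from relief of DAX-1 repression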
NR2E3 ag-1 = NR2E3 agonists in two-hybrid cells, primary screen, cell-based, luminescence, CHO-S, Gal4-NCOR/VP16-NR2E3; Photoreceptor-specific nuclear receptor (Homo sapiens), Q9Y5X4; luciferase; 360,000 compounds, 0.35% hits; inhibition of corepressor binding, % at 3.98 µM;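 active = inhibition above the mean of all tested compounds plus 3 SD, cut at about 70% in these data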;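 also: higher means lower luciferase signal from less NR2E3 corepressor binding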
GASC-1 inh = inhibitors of GASC-1 histone demethylase, primary screen, biochemical, fluorescence, DELFIA europium; AID 2099, 2009; inhibition, % at 2.35 µM; GST-JMJD2C(1-420) H3K9me3 demethylation; 330,000 compounds, 0.069% hits; Lysine-specific demethylase 4C (Homo sapiens), Q9H3R0;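 active = more than half of a compound's replicate wells show inhibition beyond 50%, single wells judged on their own value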;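 also: signal counts dimethyl H3K9 product captured on neutravidin plate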
Target sequence (Q9H3R0 1-420 limits assumed): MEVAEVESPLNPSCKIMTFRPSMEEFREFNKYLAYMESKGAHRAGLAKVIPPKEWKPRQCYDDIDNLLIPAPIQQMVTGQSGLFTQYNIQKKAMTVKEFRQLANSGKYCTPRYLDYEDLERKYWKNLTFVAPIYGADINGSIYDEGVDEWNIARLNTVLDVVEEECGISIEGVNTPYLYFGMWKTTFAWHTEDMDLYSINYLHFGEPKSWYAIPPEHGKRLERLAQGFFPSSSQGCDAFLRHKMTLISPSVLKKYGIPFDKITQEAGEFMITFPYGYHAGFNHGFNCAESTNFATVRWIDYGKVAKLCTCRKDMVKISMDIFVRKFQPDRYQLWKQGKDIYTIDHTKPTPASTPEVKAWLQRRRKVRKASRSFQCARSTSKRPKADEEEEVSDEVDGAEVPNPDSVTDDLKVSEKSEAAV
SMARCA2 act = SMARCA2 (BRM) function activators, primary screen, cell-based, luminescence, high throughput; MG213 cells, MMTV-luciferase reporter, dexamethasone, overnight; activation, % at 9.1 µM; 370,000 compounds, 1% hits; AID 652017, 2013; in the data active = activation above about 7.8%
NR2E3 ag-2 = inhibitors of NR2E3-RetCOR corepressor binding, primary screen, NR2E3 agonist project, biochemical, TR-FRET, GST-NR2E3, biotin-RetCOR. Photoreceptor-specific nuclear receptor (Homo sapiens), Q9Y5X4. 1536-well. inhibition of corepressor binding, % at 4.78 µM. 320,000 compounds, 0.12% hits;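 active = percent inhibition above the cutoff of mean plus 3 SD of all tested compounds, set per screening campaign, cut at about 20% in these data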
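Material: NR2E3–RetCOR corepressor complex | Quantity: 1.35 nM GST-tagged NR2E3 final | Schedule: 5 h at 4 °C | Replication: Singlicate compound wells | Reagent: RetCOR corepressor, biotinylated, 7 nM | Controls: Biotin wells as high control, 0.6% DMSO wells as low control | Signal: TR-FRET, Eu(K)-anti-GST donor, streptavidin-D2 acceptor, ex 340, em 617/671 nm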
NR2E3 ag conf = NR2E3 agonist confirmation in cells, cell-based, luminescence, CHO-S two-hybrid; shares compounds with NR2E3 ag-1; CHO-S mammalian two-hybrid NR2E3-NCOR, luciferase luminescence; inhibition, % at 3.98 µM; 2,300 compounds, 51% hits; AID 624378, 2012;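 active = average inhibition above a cutoff equal to the mean inhibition of all tested compounds plus one SD, cut at about 70% in these data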
GAL4-VP16 luc = GAL4-VP16 reporter modulators, confirmation, counter-screen for NR2E3 agonist project, cell-based, luminescence, CHO-S, high throughput; 2,300 compounds, 29% hits; shares compounds with NR2E3 ag-1; CHO-S GAL4-VP16 luciferase reporter; inhibition, % at 3.98 µM;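 active = mean inhibition above a cutoff equal to the average over all tested compounds plus one standard deviation, cut at about 70% in these data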;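 also: luciferase from a UAS reporter driven by GAL4-VP16 transactivation; higher means less reporter light so more repression of VP16 activity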
Large screens that a line does not name were inactive (follow-up assays come after a bar, where shown).

Fc1ccc2[nH]c3c(N4CCN(c5ccccc5)CC4)ncnc3c2c1	NR2E3 ag-1 80 | NR2E3 ag conf 96 | GAL4-VP16 luc 80
COc1ccc(N2CCN(c3ncnc4c3[nH]c3ccccc34)CC2)cc1	NR2E3 ag-1 77 | NR2E3 ag conf 95 | GAL4-VP16 luc 81
C[C@@H]1/C=C/CC(=O)N[C@H](c2ccccc2)[C@H](C)/C=C/CC(=O)N[C@@H]1c1ccccc1	none (no result: DAX1 inh-1, NR2E3 ag-1, GASC-1 inh, NR2E3 ag-2)
O=C(Cn1c(=O)n(Cc2ccccc2)c(=O)c2cc(Cl)ccc21)NCC1CCCO1 (stereo not given)	none
c1ccc(-c2noc(-c3ccc4ccccc4c3)n2)nc1	none (no result: DAX1 inh-2, SMARCA2 act) | NR2E3 ag conf inactive | GAL4-VP16 luc inactive
CC(=O)Oc1c(C)cc(Cl)cc1C(=O)Nc1ccc([N+](=O)[O-])cc1Cl	NR2E3 ag-1 83 | NR2E3 ag conf 99 | GAL4-VP16 luc 73
CCOC(=O)N1CCN(c2ncnc3c2[nH]c2ccc(F)cc23)CC1	NR2E3 ag-1 80 | NR2E3 ag conf 95 | GAL4-VP16 luc 73
COc1ccc(/C(C)=N/N=C(N)N)c(O)c1	none
CC[C@H]1CN2CCc3cc(OC)c(OC)cc3C2C[C@@H]1C[C@H]1NCCc2cc(OC)c(OC)cc21 (stereo not given in full)	NR2E3 ag-1 104 (no result: GASC-1 inh) | NR2E3 ag conf 98 | GAL4-VP16 luc 98
OCCN(Cc1ccccc1)CC(O)COc1ccc(-c2ccccc2)cc1 (stereo not given)	none
CCn1c(=O)c(C(=O)Nc2nc3ccccc3[nH]2)c(O)c2ccccc21	none | NR2E3 ag conf inactive | GAL4-VP16 luc inactive
O=C(OCc1c(-c2ccccc2)ncc2ccccc12)c1cccs1	none (no result: NR2E3 ag-2)
COc1ccc(OC)c(C2C=C(C34CC5CC(CC(C5)C3)C4)NC(=S)N2)c1 (stereo not given)	none | NR2E3 ag conf inactive | GAL4-VP16 luc inactive
COC(=O)c1c(C)oc2ccc(N(C(=O)c3ccncc3)S(=O)(=O)c3ccc4ccccc4c3)cc12	NR2E3 ag-1 89 | NR2E3 ag conf 97 | GAL4-VP16 luc 87
CCCC1CCC2(CCC(=O)N2CCC#N)CC1 (stereo not given)	none (no result: DAX1 inh-1, NR2E3 ag-1, GASC-1 inh, NR2E3 ag-2)
COc1ccc(Oc2c(Cl)cnn(CC(=O)C(c3ccccc3)c3ccccc3)c2=O)cc1	none (no result: DAX1 inh-1, NR2E3 ag-1, GASC-1 inh, NR2E3 ag-2)
COC(=O)c1c(C)oc2ccc(N(C(=O)c3ccncc3)S(=O)(=O)c3ccc(C)cc3)cc12	NR2E3 ag-1 85 (no result: DAX1 inh-2, SMARCA2 act) | NR2E3 ag conf 95 | GAL4-VP16 luc 83
O=C(CSc1cccc[n+]1[O-])c1cc2ccccc2o1	NR2E3 ag-1 78 (no result: DAX1 inh-2, SMARCA2 act) | NR2E3 ag conf inactive | GAL4-VP16 luc inactive
CSCc1cc(N(C)c2ccccc2)nc(-c2ccccn2)n1	NR2E3 ag-1 109 | NR2E3 ag conf inactive | GAL4-VP16 luc inactive
OC[C@H]1O[C@H](OCCc2ccc(O)cc2)[C@H](O)[C@@H](O)[C@@H]1O	none (no result: NR2E3 ag-2)
CCc1nc2ccc(C(=O)N(C)C(C)C)cn2c1N(CC)Cc1cccc(Br)c1	NR2E3 ag-1 72 (no result: DAX1 inh-1, GASC-1 inh, NR2E3 ag-2) | NR2E3 ag conf inactive | GAL4-VP16 luc inactive
CCCOc1ccc(C2C(C(=O)c3ccco3)=C(O)C(=O)N2CCCn2ccnc2)cc1 (stereo not given)	none
CCS(=O)(=O)Nc1ccc2c(c1)C(=O)N(C)[C@@H]1CC[C@H](CC(=O)N3CCCCC3)O[C@H]1CO2	none (no result: DAX1 inh-1, NR2E3 ag-1, GASC-1 inh, NR2E3 ag-2)
COc1ccc(S[C@]2(C(=O)N3CCN(c4ncccn4)CC3)CC(=O)N(c3ccc4ccccc4c3)[C@@H]2c2ccc(OC)cc2)cc1	none (no result: DAX1 inh-1, NR2E3 ag-1, GASC-1 inh, NR2E3 ag-2)
COC(=O)N[C@H](C(=O)N[C@@H](Cc1ccccc1)[C@@H](O)CN(Cc1ccc(-c2ccccn2)cc1)NC(=O)[C@@H](NC(=O)OC)C(C)(C)C)C(C)(C)C	none (no result: DAX1 inh-1, NR2E3 ag-1, GASC-1 inh, NR2E3 ag-2)
O=C(OCN1C(=O)c2ccccc2C1=O)c1ccc(Cl)nc1	none
CCCC[C@H](C(=O)N(C)c1cccc(OC)c1)[C@@H](O)c1ccc2ccccc2c1	none (no result: DAX1 inh-1, NR2E3 ag-1, GASC-1 inh, NR2E3 ag-2)
N#Cc1ccc(NCC(=O)Nc2ccc3c(c2)OCCO3)cc1	none
CC1=CC(C)(C)n2c(O)c(N=NC(N)=S)c3cccc1c32	none
CNc1sc(C(=O)c2cccs2)c(N)c1-c1nc2ccccc2s1	none | NR2E3 ag conf inactive | GAL4-VP16 luc inactive
CC1(C)CC2CC(C)(CN2C(=O)c2ccc([N+](=O)[O-])cc2)C1 (stereo not given)	none
Cc1ccc(-c2cnc(C(O)c3ccc(Cl)c(F)c3)[nH]2)cc1 (stereo not given)	none (no result: DAX1 inh-1, DAX1 inh-2, GASC-1 inh, SMARCA2 act, NR2E3 ag-2) | NR2E3 ag conf inactive | GAL4-VP16 luc inactive
CC(C)(C)c1ccc(C(=O)Nc2ccc(CC(=O)O)cc2)o1	none | NR2E3 ag conf inactive | GAL4-VP16 luc inactive
OC(c1ccc(Cl)c(F)c1)c1ncc(-c2ccc(F)cc2)[nH]1 (stereo not given)	NR2E3 ag-1 80 (no result: DAX1 inh-1, GASC-1 inh, NR2E3 ag-2) | NR2E3 ag conf 78 | GAL4-VP16 luc inactive
O=[N+]([O-])c1ccc(Sc2cccc[n+]2[O-])c2nonc12	NR2E3 ag-1 102 (no result: NR2E3 ag-2) | NR2E3 ag conf inactive | GAL4-VP16 luc inactive
Cc1ccc(S(=O)(=O)Nc2cnc3ccccc3c2)cc1	none | NR2E3 ag conf inactive | GAL4-VP16 luc inactive
C=CCN1[C@@H](C)COc2cccc(F)c2S1(=O)=O	none (no result: DAX1 inh-1, NR2E3 ag-1, GASC-1 inh, NR2E3 ag-2)
O=C1NC[C@H](c2ccccc2)OC(=O)[C@@H](Cc2ccc(F)cc2)C/C=C\C[C@H]1CC(=O)N(CCO)Cc1ccccc1	none (no result: NR2E3 ag-2) | NR2E3 ag conf inactive | GAL4-VP16 luc inactive
CS(=O)(=O)N1CCCC(c2nc(-c3ccc(S(=O)(=O)NCc4ccccc4)cc3)no2)C1 (stereo not given)	none (no result: DAX1 inh-2, SMARCA2 act) | NR2E3 ag conf 73 | GAL4-VP16 luc inactive
